Source: ChEMBL document CHEMBL1125461, “Analogues of platelet activating factor. 6. Mono- and bis-aryl phosphate antagonists of platelet activating factor” (J Med Chem, 1992)

What was measured:
Format in all cases: functional
Mus musculus [1] = experiment: Compound was tested for protecting PAF-induced lethality in mouse at a dose of 2.5 mg/kg (Out of 10)
In short: (§1)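 Female Swiss-Webster mice (20–25 g) were dosed ip with compound in saline at 10 mL/kg, and controls got saline alone. Thirty minutes later, racemic C16-PAF in saline was given as an iv tail-vein bolus at 10 mL/kg (75–150 µg/kg PAF). Survival was checked at 1.5 h and was recorded as dead/total.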

Mus musculus [2] = experiment: Compound was tested for protecting PAF-induced lethality in mouse at a dose of 10 mg/kg (Out of 13); in short: as §1
Mus musculus [3] = experiment: Compound was tested for protecting PAF-induced lethality in mouse at a dose of 1 mg/kg (Out of 12); in short: as §1
Mus musculus [4] = experiment: Compound was tested for protecting PAF-induced lethality in mouse at a dose of 0.5 mg/kg (Out of 41); in short: as §1
Oryctolagus cuniculus [5] = species on record: Oryctolagus cuniculus; experiment: Compound was tested for its ability to inhibit PAF induced platelet aggregation in rabbit (No inhibition observed at a compound concentration up to 10 uM)
Mus musculus [6] = experiment: Compound was tested for protecting PAF-induced lethality in mouse at a dose of 0.5 mg/kg (Out of 38); in short: as §1
Mus musculus [7] = experiment: Compound was tested for protecting PAF-induced lethality in mouse at a dose of 0.5 mg/kg (Out of 11); in short: as §1
Mus musculus [8] = experiment: Compound was tested for protecting PAF-induced lethality in mouse at a dose of 1 mg/kg (Out of 10); in short: as §1
Oryctolagus cuniculus [9] = species on record: Oryctolagus cuniculus; experiment: Compound was tested for its ability to inhibit PAF induced platelet aggregation in rabbit at a dose of 50 uM
Oryctolagus cuniculus [10] = experiment: Compound was tested for protecting PAF-induced lethality in rabbit at a dose of 2.5 mg/kg (Out of 2)
In short: (§2)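 Rabbits got compound iv 15 min before an iv challenge of L-C16-PAF at 150 µg/kg, made from a methanol stock diluted in saline. Controls were saline-treated. Survival was checked at 1 h and was recorded as dead/total.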

Mus musculus [11] = experiment: Compound was tested for protecting PAF-induced lethality in mouse at a dose of 10 mg/kg (Out of 12); in short: as §1
Mus musculus [12] = experiment: Compound was tested for protecting PAF-induced lethality in mouse at a dose of 0.5 mg/kg (Out of 49); in short: as §1
Oryctolagus cuniculus [13] = experiment: Compound was tested for protecting PAF-induced lethality in rabbit at a dose of 1 mg/kg (Out of 2); in short: as §2
Oryctolagus cuniculus [14] = experiment: Compound was tested for protecting PAF-induced lethality in rabbit at a dose of 10 mg/kg (Out of 2); in short: as §2
Mus musculus [15] = experiment: Compound was tested for protecting PAF-induced lethality in mouse at a dose of 2.5 mg/kg (Out of 16); in short: as §1
Mus musculus [16] = experiment: Compound was tested for protecting PAF-induced lethality in mouse at a dose of 10 mg/kg (Out of 10); in short: as §1
Oryctolagus cuniculus [17] = experiment: Compound was tested for protecting PAF-induced lethality in rabbit at a dose of 3 mg/kg (Out of 2)
Mus musculus [18] = experiment: Compound was tested for protecting PAF-induced lethality in mouse at a dose of 0.5 mg/kg (Out of 9); in short: as §1
Mus musculus [19] = experiment: Compound was tested for protecting PAF-induced lethality in mouse at a dose of 0.5 mg/kg (Out of 10); in short: as §1
Mus musculus [20] = experiment: Compound was tested for protecting PAF-induced lethality in mouse at a dose of 1 mg/kg (Out of 74); in short: as §1
Mus musculus [21] = experiment: Compound was tested for protecting PAF-induced lethality in mouse at a dose of 1 mg/kg (Out of 88); in short: as §1
Mus musculus [22] = experiment: Compound was tested for protecting PAF-induced lethality in mouse at a dose of 0.5 mg/kg (Out of 220); in short: as §1
Oryctolagus cuniculus [23] = experiment: Compound was tested for protecting PAF-induced lethality in rabbit at a dose of 10 mg/kg (Out of 5); in short: as §2
Oryctolagus cuniculus [24] = experiment: Compound was tested for protecting PAF-induced lethality in rabbit at a dose of 1 mg/kg (Out of 3); in short: as §2
Oryctolagus cuniculus [25] = experiment: Compound was tested for protecting PAF-induced lethality in rabbit at a dose of 5 mg/kg (Out of 3); in short: as §2
Mus musculus [26] = experiment: Compound was tested for protecting PAF-induced lethality in mouse at a dose of 0.5 mg/kg (Out of 830); in short: as §1
Oryctolagus cuniculus [27] = experiment: Compound was tested for protecting PAF-induced lethality in rabbit at a dose of 2.5 mg/kg (Out of 4); in short: as §2
Oryctolagus cuniculus [28] = experiment: Compound was tested for protecting PAF-induced lethality in rabbit at a dose of 1 mg/kg (Out of 11); in short: as §2
Oryctolagus cuniculus [29] = experiment: Compound was tested for protecting PAF-induced lethality in rabbit at a dose of 5 mg/kg (Out of 5); in short: as §2
Oryctolagus cuniculus [30] = species on record: Oryctolagus cuniculus; experiment: Compound was tested for its ability to inhibit PAF induced platelet aggregation in rabbit at a dose of 10 uM
Mus musculus [31] = experiment: Compound was tested for protecting PAF-induced lethality in mouse at a dose of 1.25 mg/kg (Out of 10); in short: as §1
Mus musculus [32] = experiment: Compound was tested for protecting PAF-induced lethality in mouse at a dose of 0.5 mg/kg (Out of 23); in short: as §1

CCCCCCCCCCCCCCCCCCNC(=O)OCC(COP(=O)([O-])Oc1ccccc1C[n+]1ccsc1)OC (stereo not drawn)
Lethality (Mus musculus [1]): 0 dead/total

CCCCCCCCCCCCCCOc1cccc(OP(=O)([O-])Oc2cccc(C[n+]3c(C)sc(C)c3C)c2)c1OC
Lethality (Mus musculus [2]): 6 dead/total
Lethality (Mus musculus [3]): 9 dead/total

CCCCCCCCCCCCCCOc1ccc(OP(=O)([O-])Oc2cccc(C[n+]3csc(C)c3)c2)c(OC)c1
Lethality (Mus musculus [4]): 16 dead/total

CCCCCCCCCCCCCCOc1cccc(OP(=O)([O-])Oc2cccc(CC[n+]3csc(C)c3)c2)c1OC
IC50 (Oryctolagus cuniculus [5]): Not Active

CCCCCCCCCCCCCCOc1cccc(OP(=O)([O-])Oc2cccc(C[n+]3csc(C)c3)c2)c1C(C)=O
Lethality (Mus musculus [6]): 18 dead/total

CCCCCCCCCCCCCCOc1cccc(OP(=O)([O-])Oc2cccc(C[n+]3ccsc3)c2)c1C(=O)OC
Lethality (Mus musculus [7]): 11 dead/total
Lethality (Mus musculus [8]): 5 dead/total

CCCCCCCCCCCCCCOc1cccc(OP(=O)([O-])Oc2cccc(C[N+]3=CN=CC3)c2)c1OC
Inhibition (Oryctolagus cuniculus [9]): 12%

CCCCCCCCCCCCOc1cccc(OCC(COP(=O)([O-])Oc2cccc(C[n+]3ccsc3)c2)OC)c1C (stereo not drawn)
Lethality (Mus musculus [7]): 1 dead/total

CCCCCCCCCCCCOc1cc(C(C)(C)C)c(OP(=O)([O-])Oc2cccc(C[n+]3csc(C)c3)c2)cc1C(C)(C)C
Lethality (Oryctolagus cuniculus [10]): 0 dead/total

CCCCCCCCCCCCOc1cccc(OCC(COP(=O)([O-])Oc2cccc(C[n+]3csc(C)c3)c2)OCC)c1C (stereo not drawn)
Lethality (Mus musculus [11]): 6 dead/total
Lethality (Mus musculus [12]): 23 dead/total
Lethality (Oryctolagus cuniculus [10]): 1 dead/total
Lethality (Oryctolagus cuniculus [13]): 1 dead/total
Lethality (Oryctolagus cuniculus [14]): 0 dead/total
Lethality (Mus musculus [15]): 0 dead/total

CCCCCCCCCCCCCCOc1ccc(C(=O)c2ccccc2)c(OP(=O)([O-])Oc2cccc(C[n+]3csc(C)c3)c2)c1
Lethality (Mus musculus [16]): 0 dead/total
Lethality (Mus musculus [8]): 3 dead/total

CCCCCCCCCCCCOc1cccc(OCC(COP(=O)([O-])Oc2cccc(C[n+]3csc(C)c3)c2)OC)c1 (stereo not drawn)
Lethality (Oryctolagus cuniculus [17]): 1 dead/total

CCCCCCCCCCCCCCOc1cccc(OP(=O)([O-])Oc2cccc(C[n+]3ccsc3)c2)c1OC
Lethality (Mus musculus [18]): 4 dead/total

CCCCCCCCCCCCCCc1cccc(OCC(COP(=O)([O-])Oc2cccc(C[n+]3ccsc3)c2)OC)c1 (stereo not drawn)
Lethality (Mus musculus [19]): 0 dead/total
Lethality (Oryctolagus cuniculus [10]): 1 dead/total

CCCCCCCCCCCCOc1cc(OP(=O)([O-])Oc2cccc(C[n+]3ccsc3)c2)c(C(C)(C)C)cc1C(C)(C)C
Lethality (Oryctolagus cuniculus [10]): 2 dead/total
Inhibition (Oryctolagus cuniculus [9]): 15%

CCCCCCCCCCCCCCOc1cccc(OP(=O)([O-])Oc2cccc(C[n+]3csc(C)c3)c2)c1OC
Lethality (Mus musculus [20]): 40 dead/total
Lethality (Mus musculus [21]): 24 dead/total
Lethality (Mus musculus [22]): 80 dead/total
Lethality (Oryctolagus cuniculus [23]): 0 dead/total
Lethality (Oryctolagus cuniculus [24]): 2 dead/total
Lethality (Oryctolagus cuniculus [25]): 1 dead/total

CCCCCCCCCCCCCCOc1cccc(OP(=O)([O-])Oc2cccc(C[n+]3csc(C)c3)c2)c1C(=O)OC
Lethality (Mus musculus [26]): 165 dead/total
Lethality (Mus musculus [8]): 3 dead/total
Lethality (Oryctolagus cuniculus [27]): 0 dead/total
Lethality (Oryctolagus cuniculus [28]): 6 dead/total
Lethality (Oryctolagus cuniculus [29]): 0 dead/total

CCCCCCCCCCCCCCCCOCC(COP(=O)(O)Oc1cccc(C/N=C(\S)Nc2ccccc2)c1)OC (stereo not drawn)
Inhibition (Oryctolagus cuniculus [30]): 22%

CCCCCCCCCCCCCCCCOCC(COP(=O)([O-])Oc1cccc(C[n+]2csc(C)c2)c1)OC (stereo not drawn)
Lethality (Mus musculus [31]): 4 dead/total
Lethality (Oryctolagus cuniculus [10]): 1 dead/total

CCCCCCCCCCCCCCCCOCC(COP(=O)([O-])Oc1ccccc1C[n+]1ccsc1)OC (stereo not drawn)
Lethality (Oryctolagus cuniculus [10]): 1 dead/total

CCCCCCCCCCCCCCOc1ccc(OP(=O)([O-])Oc2cccc(C[n+]3csc(C)c3)c2)c(C(C)=O)c1
Lethality (Mus musculus [32]): 6 dead/total

CCCCCCCCCCCCCCCCOCC(COP(=O)([O-])Oc1cccc(C[n+]2ccsc2)c1)OC (stereo not drawn)
Lethality (Mus musculus [31]): 2 dead/total
Lethality (Oryctolagus cuniculus [10]): 1 dead/total
